Experimental data published in ChEMBL document CHEMBL1154802, “Antiestrogenic constituents of the Thai medicinal plants Capparis flavicans and Vitex glabrata” (2009).
Active and inactive are the calls of the source. The rule behind the calls is not given here.

How the values were obtained:
[1] = tested on: MCF7; assay: Antiestrogenic activity in human MCF7 cells assessed as drug level causing inhibition of 100 pM E2-enhanced cell proliferation to level equivalent to 10 pM E2 after 96 hrs by alamar blue assay; format: functional
Outline: (§1)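 Cells seeded at 1 × 10^4 per well in phenol red-free RPMI with 5% DCC-treated FBS. E2 was added from a 20 nM solution to give 100 pM and preincubated 1 h at 37 °C, 5% CO2. Compounds were then added at 0.1, 1, 10 and 100 µM for 96 h, with serially diluted tamoxifen as positive control. Antagonism was judged from cell populations. iEqE values were obtained by linear regression over four concentrations.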

[2] = tested on: MCF7; assay: Antiestrogenic activity in human MCF7 cells assessed as drug level causing inhibition of 100 pM E2-enhanced cell proliferation to level equivalent to 1 pM E2 after 96 hrs by alamar blue assay; format: functional; outline: as §1
[3] = tested on: T47D; assay: Antiestrogenic activity in human T47D cells assessed as drug level causing inhibition of 100 pM E2-enhanced cell proliferation to level equivalent to 50 pM E2 after 96 hrs by alamar blue assay; format: functional; outline: as §1
[4] = tested on: MCF7; assay: Antiestrogenic activity in human MCF7 cells assessed as drug level causing inhibition of 100 pM E2-enhanced cell proliferation to level equivalent to 50 pM E2 after 96 hrs by alamar blue assay; format: functional; outline: as §1
[5] = tested on: T47D; assay: Antiestrogenic activity in human T47D cells assessed as drug level causing inhibition of 100 pM E2-enhanced cell proliferation to level equivalent to 1 pM E2 after 96 hrs by alamar blue assay; format: functional; outline: as §1
[6] = tested on: MCF7; assay: Stimulation of human MCF7 cell proliferation up to 100 uM after 96 hrs by alamar blue assay relative to estradiol; format: functional, cell-based
Outline: (§2)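 Compounds were given alone at 0.1, 1, 10 and 100 µM, and stimulation of proliferation was compared with estradiol at 1–100 pM. Cell proliferation assay as in an earlier report.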

[7] = tested on: T47D; assay: Stimulation of human T47D cell proliferation up to 100 uM after 96 hrs by alamar blue assay relative to estradiol; format: functional, cell-based; outline: as §2
[8] = tested on: T47D; assay: Antiestrogenic activity in human T47D cells assessed as drug level causing inhibition of 100 pM E2-enhanced cell proliferation to level equivalent to 10 pM E2 after 96 hrs by alamar blue assay; format: functional; outline: as §1

| Structure (SMILES) | Activity [1] [µM] | Activity [2] [µM] | Activity [3] [µM] | Activity [4] [µM] | Activity [5] [µM] | Activity [6] | Activity [7] | Activity [8] [µM] |
| --- | --- | --- | --- | --- | --- | --- | --- | --- |
| OC/C=C/c1ccc2c(c1)O[C@H](c1ccc(O)c(O)c1)[C@@H](CO)O2 [ISOAMERICANOL A] | 6 | >100 | <0.1 | <0.1 | >100 | inactive | inactive | 9 |
| OC[C@@H]1Oc2ccc([C@H]3OC[C@H]4[C@@H]3CO[C@@H]4c3ccc(O)c(O)c3)cc2O[C@H]1c1ccc(O)c(O)c1 [PRINCEPIN] | 4 | 7 | 0.4 | 0.3 | 6 | inactive | inactive | 1 |
| C[C@@H](/C=C/[C@]1(O)[C@]2(C)CO[C@@]1(C)CC(=O)C2)O[C@@H]1O[C@H](CO)[C@@H](O)[C@H](O)[C@H]1O [SPIONOSIDE B] | <0.1 | 15 | 0.2 | <0.1 | >100 | inactive | inactive | 61 |
| OC[C@H]1O[C@@H](Oc2cc([C@H]3OC[C@]4(O)[C@@H](c5ccc6c(c5)OCO6)OC[C@]34O)ccc2O)[C@H](O)[C@@H](O)[C@@H]1O [KHAINAOSIDE A] | <0.1 | <0.1 | <0.1 | <0.1 | 3 | inactive | inactive | <0.1 |
| COc1cc([C@H]2OC[C@H]3[C@@H]2CO[C@@H]3c2cc(OC)c(O)c(OC)c2)cc(OC)c1O [SYRINGARESINOL] | 4 | 5 | <0.1 | 2 | 7 | inactive | inactive | 1 |
| COc1cc(O)cc(OC)c1O[C@@H]1O[C@H](CO)[C@@H](O)[C@H](O)[C@H]1O [LEONURISIDE] | <0.1 | >100 | 0.4 | <0.1 | >100 | inactive | inactive | 39 |
| Oc1ccc([C@H]2OC[C@H]3[C@@H]2CO[C@@H]3c2ccc(O)c(O)c2)cc1O | 31 | 94 | 0.2 | 0.2 | 73 | inactive | inactive | 26 |
| CC/C(=C(\c1ccccc1)c1ccc(OCCN(C)C)cc1)c1ccccc1 [TAMOXIFEN] | 0.2 | 0.4 | 0.1 | 0.1 | 9 | – | – | 0.7 |
| COc1cc(C[C@H](CO)[C@@H](CO[C@@H]2O[C@H](CO)[C@@H](O)[C@H](O)[C@H]2O)Cc2cc(OC)c(O)c(OC)c2)cc(OC)c1O | 0.8 | 93 | 0.6 | <0.1 | >100 | inactive | inactive | >100 |
| COc1cc([C@H]2Oc3c(OC)cc(/C=C/CO)cc3[C@@H]2CO)ccc1O[C@@H]1O[C@H](CO)[C@@H](O)[C@H](O)[C@H]1O | >100 | >100 | <0.1 | 0.3 | >100 | inactive | inactive | 63 |
